Target: T1, Steryl-sulfatase (Homo sapiens, UniProt P08842)
T1 sequence (P08842 whole entry): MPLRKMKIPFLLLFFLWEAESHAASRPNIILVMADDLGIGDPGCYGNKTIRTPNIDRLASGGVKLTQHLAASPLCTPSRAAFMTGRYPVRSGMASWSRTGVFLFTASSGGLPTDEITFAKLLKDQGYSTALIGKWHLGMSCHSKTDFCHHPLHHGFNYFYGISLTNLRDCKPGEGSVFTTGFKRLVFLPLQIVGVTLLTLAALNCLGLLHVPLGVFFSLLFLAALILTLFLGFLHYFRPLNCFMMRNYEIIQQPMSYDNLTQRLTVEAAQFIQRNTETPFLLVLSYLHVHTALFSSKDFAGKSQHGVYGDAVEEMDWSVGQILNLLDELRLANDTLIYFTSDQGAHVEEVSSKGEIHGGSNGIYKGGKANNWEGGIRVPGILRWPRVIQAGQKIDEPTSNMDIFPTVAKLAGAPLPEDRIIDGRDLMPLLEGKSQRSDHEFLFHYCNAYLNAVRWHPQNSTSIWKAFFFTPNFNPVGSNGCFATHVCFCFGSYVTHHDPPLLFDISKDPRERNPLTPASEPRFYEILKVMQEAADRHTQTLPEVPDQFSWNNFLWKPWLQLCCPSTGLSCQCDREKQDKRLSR
Assay: Compound was evaluated for its inhibitory activity against estrone sulfatase enzyme
Summary of the method: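 They are added to tubes holding [3H]estrone sulfate (300,000 dpm) and inhibitor, which was dried from ethanol under nitrogen. Incubation runs 20 min at 37 °C and is quenched with toluene. Radioactivity in the toluene extract is counted. Triplicates are run alongside no-inhibitor controls and boiled-microsome blanks.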

Compound | IC50 [µM]
CCCCOC(=O)c1ccc(-c2ccc(OS(N)(=O)=O)cc2)cc1 | 5.8
N#Cc1ccc(-c2ccc(OS(N)(=O)=O)cc2)cc1 | 6.7
Cc1cc(=O)oc2cc(OS(N)(=O)=O)ccc12 [4-methyl-2-oxo-2H-chromen-7-yl sulfamate] | 10
NS(=O)(=O)Oc1ccc(-c2ccccc2)cc1 [Sulfamic acid biphenyl-4-yl ester] | 76.1

Compounds with a lower IC50, results first:

IC50 [µM] | Compound
5.2 | COC(=O)c1ccc(-c2ccc(OS(N)(=O)=O)cc2)cc1
4.2 | CCOC(=O)c1ccc(-c2ccc(OS(N)(=O)=O)cc2)cc1
3.5 | CCCOC(=O)c1ccc(-c2ccc(OS(N)(=O)=O)cc2)cc1

From BindingDB's records for doi:10.1016/s0960-894x(02)00170-1 (Kingston University, 2002)
